A short description of data set [1]: Compound was evaluated for the ability to inhibit H+/K+ -ATPase formation in rabbit gastric glands. The data set is classed as functional, tissue-based, Oryctolagus cuniculus, Stomach. In outline: (§1)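 Isolated rabbit gastric glands (collagenase-digested corpus mucosa, 37 °C ~1 h, rinsed, in respiratory medium pH 7.4). 10 mg wet weight glands incubated in RM with 0.05 μCi [14C]aminopyrine, stimulated with 10^-4 M histamine, 37 °C, 1 h shaking. Acid formation read as aminopyrine uptake. Inhibitors diluted in methanol, final 1%. IC50 = 50% inhibition.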

Data set [2] is described as follows: Compound was evaluated for the ability to inhibit purified H+/K+ -ATPase at pH 7.4, by using gastric membrane vesicles prepared from hog stomach. The data set is classed as functional, tissue-based, Sus scrofa. In outline: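 Lyophilized, K+-permeable hog gastric membrane vesicles (10 μg) preincubated with inhibitor 30 min at 37 °C in 2 mM Pipes-Tris pH 7.4 with 10 mM KCl. Reaction started with 2 mM ATP/2 mM MgCl2. Read-out is inorganic phosphate release. K+-stimulated activity = total minus basal Mg2+ activity. Inhibitors added from methanol, final 1%. IC50 = 50% inhibition.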

The species named for a further data set is Sus scrofa. Description: The percent of compound protonated at pH 7.4 in purified H+/K+ -ATPase from hog stomach.
Data set [3] in a line: pKa value of the compound. The class given is physicochemical.
Data set [4] in a line: Compound was evaluated for the ability to inhibitH+/K+ -ATPase formation in rabbit gastric glands. The class given is functional, tissue-based, Oryctolagus cuniculus, Stomach. In outline:
as §1

A further data set is filed under the species Oryctolagus cuniculus. Description: The percent of compound protonated at pH 7.4. The class given is functional.
A short description of data set [5]: Inhibitory activity against histamine-stimulated gastric acid secretion in adult mengrel dogs, with surgically prepared Heidenhain pouches after peroral administration. The note with it: Canis lupus familiaris, Stomach, po. The class given is functional. In short, it runs like this:
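Heidenhain pouch mongrel dogs under histamine-stimulated acid secretion, oral dosing 2-8 mg/kg. Reduction in acid output taken relative to the untreated control value in the same dog. ED50 by linear regression, with 95% confidence limits.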

Data set [6] can be described thus: Inhibitory activity against histamine-stimulated gastric acid secretion in adult mengrel dogs, with surgically prepared Heidenhain pouches after intravenous administration. Conditions: Canis lupus familiaris, Stomach. The data set is classed as functional. In outline:
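Adult mongrel dogs with surgically prepared Heidenhain pouches, acid secretion stimulated by histamine. Intravenous dosing, 0.1-5 mg/kg. Acid output reduction measured against the non-drug control in the same animal. ED50 from linear regression, with 95% confidence limits.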

Structures are written as SMILES.

The term pKa denotes the pH at which an ionisable group is half protonated. Read a low pKa as a group that gives up its proton readily. With `Cc1nc2c(C/C=C/c3ccccc3)cccn2c1CC#N`, the IC50 is reported as 442 uM l-1 in data set [1] and 206 uM l-1 in data set [2]. The Protonated in the data set filed under Sus scrofa stood at 3.83%. Moreover, the pKa in data set [3] stood at 6.

For `Cc1nc2c(OCc3ccccc3)nccn2c1N`, the results for the IC50 in data set [1] and in data set [2] were 8.08 uM l-1 and 178 uM l-1, respectively. The same compound displayed a Protonated in the data set filed under Sus scrofa of 0.158%. In data set [3], this compound yielded a pKa of 4.6.

On to `Cc1ccn2c(CC#N)c(C)nc2c1OCc1ccccc1`, for which the results for the IC50 in data set [1] and in data set [2] were 0.4 uM l-1 and 13.7 uM l-1, respectively. This compound also came in with a Protonated in the data set listed under Sus scrofa of 1.83%. The compound further had a pKa in data set [3] of 5.67.

Regarding `Cc1nc2c3c(ccn2c1CC#N)CCC(c1ccccc1)O3` (racemic), the IC50 is 0.064 uM l-1 in data set [1] and 0.092 uM l-1 in data set [2]. This compound also yielded a Protonated in the data set listed under Sus scrofa of 3.83%. Moreover, the pKa in data set [3] is 6.

As for `Cc1nc2c(/C=C/Cc3ccccc3)cccn2c1CC#N`, the IC50 was determined as 3.8 uM l-1 in data set [1] and 14 uM l-1 in data set [2]. In the data set filed under Sus scrofa, this compound showed a Protonated of 1.96%. This compound also returned a pKa in data set [3] of 5.7.

Regarding `Cc1nc2c(CCc3ccccc3)cccn2c1N`, the IC50 amounted to 1.46 uM l-1 in data set [1] and 2.1 uM l-1 in data set [2]. For the same compound, the Protonated in the data set listed under Sus scrofa was determined as 44.3%. Further, the pKa in data set [3] came out at 7.3.

Consider `Cc1nc2c(/C=C\c3ccccc3)cccn2c1C`, for which the IC50 was 28.4 uM l-1 in data set [2] and 17.5 uM l-1 in data set [4]. Besides, in the data set filed under Oryctolagus cuniculus, the Protonated is 38.7%. This compound also yielded a pKa in data set [3] of 7.2.

One may read the ED50 as the dose at which the effect has come halfway, by size or by number of responders. Higher therefore signals weaker potency. As for `Cc1nc2c(CCc3ccccc3)cccn2c1CC#N`, the IC50 is recorded as 0.13 uM l-1 in data set [1] and 2 uM l-1 in data set [2]. In addition, the Protonated in the data set filed under Sus scrofa stood at 3.83%. Moreover, the ED50 in data set [5] is above 4.4 mg/kg; in data set [6] it was 0.1 mg/kg. Besides, the pKa in data set [3] turned out to be 6.

Regarding `Cc1nc2c(OCc3ccccc3)cccn2c1N`, the results for the IC50 in data set [1] and in data set [2] were 0.31 uM l-1 and 0.89 uM l-1, respectively. The Protonated in the data set filed under Sus scrofa came out at 20.4%. In addition, in data set [3], the pKa was determined as 6.81.

Take `Cc1nc2c(/C=C/Cc3ccccc3)cccn2c1N`: the IC50 in data set [1] is 14.1 uM l-1; in data set [2], 8.6 uM l-1. This compound came in with a Protonated in the data set filed under Sus scrofa of 18.3%. In data set [3], this compound showed a pKa of 6.75.

`Cc1nc2c(/C=C/c3ccccc3)cccn2c1C`: the IC50 is given as 1.68 uM l-1 in data set [2] and 0.99 uM l-1 in data set [4]. The figures for the 50% effective dose (ED50) in data set [5] and in data set [6] were 4.8 mg/kg and 0.7 mg/kg, respectively. This compound also displayed a Protonated in the data set filed under Oryctolagus cuniculus of 38.7%. In addition, in data set [3], the pKa was 7.2.

In turn, `Cc1nc2c(OCc3ccccc3)cccn2c1CC#N` yielded a pKa in data set [3] of 5.5.

The record behind these values is ChEMBL document CHEMBL1125872, “Antiulcer agents. 5. Inhibition of gastric H+/K(+)-ATPase by substituted imidazo[1,2-a]pyridines and related analogues and its implication in modeling the high affinity potassium ion binding site of the gastric proton pump enzyme” (J Med Chem, 1991).
